Screening data deposited in PubChem by several laboratories.
IMP-1 inhibitor: IMP-1 metallo-beta-lactamase inhibitors, primary screen, biochemical, epi-absorbance readout, Pseudomonas aeruginosa enzyme. metallo-beta-lactamase IMP-1 (Pseudomonas aeruginosa). purified IMP-1, nitrocefin hydrolysis, epi-absorbance fluorescence. inhibition, % at 5.6 µM. 0.45% of 290,000 active;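 active = inhibition above the mean plus 3 SD of all compounds in the same screening run, cut at about 4.5% in these data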;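 note: 0% = IMP-1 with DMSO and 100% = DMSO wells lacking enzyme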
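Material – recombinant IMP-1 enzyme, purified · Amount – IMP-1 0.2 nM before substrate addition · Medium – HEPES buffer pH 7.1 with ZnSO4 and Brij 35 · Timing – 25 °C, 15 min preincubation, 25 min reaction · Measured by – plate fluorescence quenching by hydrolysis product, ex 480/em 530 nm · Read-out – percent enzyme inhibition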
GLD-1 TGE inh: GLD-1/TGE RNA complex disruptors, primary screen, biochemical, fluorescence polarization; purified GLD-1 + fluorescein TGE RNA; inhibition, % at 5.96 µM; 0.44% of 320,000 active; AID 2280, 2010;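 active = percent inhibition above a per-plate cutoff, the plate mean of test compounds plus 3 SD, cut at about 30% in these data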;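 note: 0% = DMSO wells with GLD-1 and probe and 100% = wells lacking GLD-1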
VIM-2 inh: VIM-2 metallo-beta-lactamase inhibitors, primary screen, biochemical, epi-absorbance readout, Pseudomonas aeruginosa enzyme; purified VIM-2, nitrocefin hydrolysis, epi-absorbance fluorescence; inhibition, % at 5.6 µM; 0.89% of 290,000 active;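 active = inhibition above the mean of all tested compounds plus 3 SD, cutoff set per screening run, cut at about 7.5% in these data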;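 note: red hydrolysis product quenches plate fluorescence so inhibitors raise well fluorescence; 0% = enzyme with DMSO and 100% = DMSO without enzyme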
EBV gp42 inh: Epstein-Barr virus gp42 inhibitors, primary screen, biochemical, uHTS, fluorescence polarization. 0.42% of 220,000 active. inhibition, % (tested at 21.74 µM). AID 1085, 2008. Glycoprotein 42 (Epstein-Barr virus (strain AG876)), Q1HVG2. Fluorescence polarization binding assay, mP read-out; in the data active = inhibition above about 50%
MEX-5 binding: MEX-5 zinc finger RNA-binding disruptors – biochemical, C. elegans, fluorescence polarization, MLPCN library, primary screen | Zinc finger protein mex-5 (Caenorhabditis elegans), Q9XUB2 | activity score (negative = inhibition of binding), % at 10 µM | 0.38% of 300,000 active | MEX-5/FITC-TCR2 RNA binding; stronger effect = lower value;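 active = inhibition past about -25% in most replicates, and total fluorescence under double the plate's negative control median, limit read from the data; inconclusive = replicates evenly split on the limit, or fluorescence at least double controls; inactive = too little inhibition in most replicates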;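 note: 0% = DMSO and -100% = 5 µM competing unlabeled TCR2 RNA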
Target sequence (Q9XUB2 whole entry, looked up): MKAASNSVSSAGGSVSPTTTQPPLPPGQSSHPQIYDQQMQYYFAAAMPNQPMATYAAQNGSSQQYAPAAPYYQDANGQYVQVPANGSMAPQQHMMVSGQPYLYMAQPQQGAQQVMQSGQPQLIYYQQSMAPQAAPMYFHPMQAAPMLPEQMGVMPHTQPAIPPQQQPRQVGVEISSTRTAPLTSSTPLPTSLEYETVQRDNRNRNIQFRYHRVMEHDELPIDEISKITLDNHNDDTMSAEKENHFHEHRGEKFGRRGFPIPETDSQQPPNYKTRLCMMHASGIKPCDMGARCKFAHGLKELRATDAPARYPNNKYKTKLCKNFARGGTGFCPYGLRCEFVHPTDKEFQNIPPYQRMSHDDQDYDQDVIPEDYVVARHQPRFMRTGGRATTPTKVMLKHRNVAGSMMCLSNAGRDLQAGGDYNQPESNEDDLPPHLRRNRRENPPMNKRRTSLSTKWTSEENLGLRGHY
Bcl-xL primary: inhibitors of human Bcl-xL, primary screen, biochemical, fluorescence polarization, HTS. GST-Bcl-xL / FITC-Bim BH3 peptide fluorescence polarization. inhibition, % at 10.9 µM. 0.7% of 320,000 active. Bcl-2-like protein 1 (Homo sapiens), Q07817. AID 2129, 2009;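 active = inhibition above the mean of all tested compounds plus 3 SD, cutoff set per campaign, cut at about 30% in these data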;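 note: 0% = DMSO wells and 100% = unlabeled Bim-BH3 peptide competitor; inhibitors lower millipolarization by displacing the labeled peptide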
* = called active by the depositor; ? = inconclusive; · = no result shown. Compounds with a hit are over-represented: about 2.2% of the library has one in this group of screens.

SMILES	IMP-1 inhibitor	GLD-1 TGE inh	VIM-2 inh	EBV gp42 inh	MEX-5 binding	Bcl-xL primary
CCCCN1C(=O)/C(=C/C=C2\SCCN2C)SC1=S	0	·	-2	-273	16	·
O=c1c2[nH]c3ccc(Br)cc3c2ncn1CCCn1ccnc1	5.9*	4	5	-4	0	7
Cc1nn(-c2ccc(N3CCCCC3)nn2)c(C)c1CCC(=O)Nc1cc(F)ccc1F	-1	4	-2	·	1	0
O=C(N/N=C/c1ccc(OC(=O)c2ccc(Br)cc2)cc1)c1ccncc1	7.6*	7	-3	·	0	-21
O=C(CSc1nnc(NC(=O)c2c(F)cccc2F)s1)NCC1CCCO1 (stereo not drawn)	·	9	·	·	3	7
Cn1c(O)c(C=Nc2ccc(N3CCOCC3)cc2)c(=O)n(C)c1=S	-3	·	-2	112*	-27*	·
COc1cc2c(-c3ccc4[nH]ccc4c3)c(-c3ccc(C#N)cc3)oc(=O)c2cc1OC	·	-4	·	·	·	-1
CCCCOc1ccc(-c2cc(C(F)(F)F)c(C#N)c(SCC(=O)O)n2)cc1	-2	5	-2	60*	?	0
c1cc2c(cc1NC1CCCCCC1)OCO2	-2	2	1	·	-1	34*
CCN(CC(=O)NC1CCS(=O)(=O)C1)S(=O)(=O)c1ccc(Cl)cc1C(F)(F)F (stereo not drawn)	·	5	·	·	-1	5
CN(N=Nc1ccc([N+](=O)[O-])cc1)c1ccccc1	-1	9	-4	82*	-58*	4
NC(=O)C1CCN(C(=O)Cc2ccc(-c3ccccc3)cc2)CC1	9.7*	3	-1	·	-1	6
CCN(CC)c1ccc(NS(=O)(=O)c2ccc(-c3ccc(=O)[nH]n3)o2)c(C)c1	-11	4	3	·	0	32*
CN(C(=O)COC(=O)CNC(=O)c1cccs1)c1c(N)n(Cc2ccccc2)c(=O)[nH]c1=O	·	2	·	·	·	1
Cc1ccc(S(=O)(=O)NCC(=O)OCCOc2cccc(Cl)c2)cc1	·	-5	·	·	·	-1
Cc1cc(C)nc(N2C(=O)CC(C(C)c3ccccc3)C2=O)n1 (stereo not drawn)	9.3*	-4	-1	-8	0	7
O=c1[nH]cc(N=Cc2cc(Cl)cc(Cl)c2O)c(=O)[nH]1	12*	-1	0	·	-14	3
Cc1cc(C)c(C2=CC(c3ccccc3)n3ncnc3N2)cc1C (stereo not drawn)	·	9	·	·	-1	5
O=C(Nc1ccc(Oc2ccccc2)nc1)C1CCCCN1Cc1ccco1 (stereo not drawn)	-1	5	-2	·	2	1
CC(C)N(C(=O)Nc1ccc2nsnc2c1)C(C)C	-3	28	0	4	1	52*
CCCCN(CC)CCCNC(=O)c1cn(C)c(=O)c2c1c1ccccc1n2C	-2	-3	5	·	-1	2
COc1ccc(C(=O)c2sc(Nc3ccccc3)c(C(=O)Nc3ccc(OC)c(OC)c3)c2N)cc1	-4	3	-7	3	0	63*
OCCNc1nc(Nc2ccccc2)nc2ccccc12	-4	1	-1	1	1	8
O=C(O)CCN1C(=O)/C(=C2\C(=O)N(Cc3ccc(F)cc3)c3ccccc32)SC1=S	51*	-4	-1	·	-2	14
COC(=O)C1=COC(C)C2CN3CCc4c([nH]c5cc(OC)c(OC)cc45)C3CC12 (stereo not drawn)	-1	53*	-2	74*	-35*	92*
SMILES	IMP-1 inhibitor	GLD-1 TGE inh	VIM-2 inh	EBV gp42 inh	MEX-5 binding	Bcl-xL primary
CCCCCCCC1c2c(c(C)c(C)oc2=O)Oc2c(C)c(C)oc(=O)c21	·	1	·	·	·	2
Cc1cccn2c(=O)c3cc(C(=O)NC4CCCCC4)n(C)c3nc12	-2	5	4	·	0	9
COc1cccc(C(=O)N(C)Cc2c(C)nn(C3CCS(=O)(=O)C3)c2C)c1 (stereo not drawn)	·	4	·	·	·	·
COc1ccc(-c2ccc(=O)n(CC(=O)N3CCN(c4ccccc4OC)CC3)n2)cc1	-2	·	3	·	·	·
O=C(O)c1nn(CC(=O)N2CCN(c3ncc(C(F)(F)F)cc3Cl)CC2)c(=O)c2ccccc12	-2	13	-1	·	0	2
COc1ccc(NC(C)=O)cc1S(=O)(=O)N1CCn2cccc2C1C (stereo not drawn)	·	3	·	·	·	12
COC(=O)c1[nH]c2ccc(Cl)cc2c1NC(=O)CCN1CCN(C2CCCCC2)CC1	8.0*	2	-2	-19	2	-9
Cc1nc(Sc2ccccc2)c(C#N)c(C)c1[N+](=O)[O-]	-3	0	8.6*	-4	0	5
CCOC(=O)C1C(c2ccc(O)c(OC)c2)NC(=O)NC1(O)C(F)(F)F (stereo not drawn)	0	9	2	·	-1	0
CCN1CCN(c2ccc(NC(=O)CCc3c(C)nc4c(-c5ccccc5)c(C)nn4c3C)cc2)CC1	4.9*	-6	1	-6	-5	2
CC(=O)N1CCCN(C(=O)c2ccc3nc(Cc4cccc(Cl)c4)oc3c2)CC1	0	3	-1	·	-2	6
O=C(N/N=C/c1ccc(OC(=O)c2cccc(F)c2)cc1)c1cccnc1	4.6*	8	1	·	-2	-8
O=C(c1cccc(Br)c1)N1CCCc2ccccc21	0	4	-1	·	0	2
CCCCC1=CC2=C(c3ccco3)C(=O)C(C)(OC(=O)c3ccc(OC)cc3)C(=O)C2=CN1C1CCCCC1 (stereo not drawn)	·	39*	·	10	-1	46*
CCN1CCN(CCC(=O)Nc2cccc(C)c2)CC1	-3	1	-1	·	-1	32*
CC1CN(C2=NC(=O)/C(=C3/C(=O)N(Cc4ccc(F)cc4)c4ccccc43)S2)CC(C)O1 (stereo not drawn)	-2	5	-1	-10	1	7
COc1ccc(CNC(=O)C(OC(=O)c2ccco2)c2ccccc2F)cc1 (stereo not drawn)	-3	9	-1	·	3	15
C[C@@]12C(=O)N(CC3CCCO3)CC(=O)N1[C@H]1c3ccccc3OC[C@@H]1[C@@H]2c1ccccc1 (stereo partly drawn)	·	0	·	·	·	2
CCn1c(SCC(=O)NC2CCCC2)nnc1C(C)C	-3	-1	-6	·	1	4
O=c1c2ccccc2ncn1-c1cccc(Cl)c1	36*	-6	5	7	2	0
Cc1cc(=O)oc2cc(OCC(=O)N/N=C/c3cc([N+](=O)[O-])ccc3O)ccc12	0	12	-2	92*	-2	4
